From ChEMBL document CHEMBL3286298 (Eur J Med Chem, 2014) come the findings set out here.

Data set [1] in a line: Chemical stability of compound in phosphate buffer assessed as half life at pH 5.86 by HPLC analysis. Format: physicochemical. The essentials: (§1)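 Methanol solution of compound mixed into 4 ml phosphate buffer (pH 2.21, 5.86, 7.33 or 7.88), held at 37 °C; samples taken at 0, 1, 3, 6, 12, 24 h and analysed by reverse-phase HPLC (methanol/water 70:30, pH 2.86, UV 219 nm). Pseudo-first-order Kdisapp from linear regression of ln peak area against time in hours; t1/2 derived from it.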

Data set [2] deals with Brain. Briefly: Metabolic stability in mouse brain assessed as first order rate constant of disappearance of drug by HPLC analysis. Format: ADME, tissue-based. In outline:
(§2)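 Incubation in mouse plasma extract or brain homogenate at 37 °C; remaining compound measured by HPLC (UV 219 nm). Pseudo-first-order Kdisapp from linear regression of ln peak area against time in minutes; half-life derived from it.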

Data set [3] relates to Brain. The data set can be described thus: Drug uptake in Kunming mouse brain assessed as concentration efficiency […] iv ibuprofen administered as single dose by HPLC analysis relative to ibuprofen. Format: ADME, organism-based. The note with it: in vivo.
Data set [4] in a line: Chemical stability of compound in phosphate buffer assessed as first order rate constant of disappearance of drug at pH 7.33 by HPLC analysis. Type of data set: physicochemical. The essentials:
as §1

Data set [5] is described as follows: Metabolic stability in mouse plasma assessed as first order rate constant of disappearance of drug by HPLC analysis. Format: ADME, cell-free. The essentials:
as §2

Data set [6] can be described thus: Metabolic stability in mouse brain assessed as compound half life by HPLC analysis. Type of data set: ADME, tissue-based. The essentials:
as §2

Data set [7] in a line: Chemical stability of compound in phosphate buffer assessed as half life at pH 7.33 by HPLC analysis. Format: physicochemical. The essentials:
as §1

Data set [8] relates to Brain. The data set can be described thus: AUC (0 to t) in Kunming mouse brain […] iv ibuprofen administered as single dose by HPLC analysis. Format: ADME, organism-based. The conditions noted are these: in vivo.
Data set [9] can be described thus: Chemical stability of compound in phosphate buffer assessed as first order rate constant of disappearance of drug at pH 5.86 by HPLC analysis. Format: physicochemical. In outline:
as §1

The nature of data set [10]: Chemical stability of compound in phosphate buffer assessed as half life at pH 2.21 by HPLC analysis. Type of data set: physicochemical. In outline:
as §1

Data set [11] can be described thus: Chemical stability of compound in phosphate buffer assessed as half life at pH 7.88 by HPLC analysis. Format: physicochemical. The essentials: as §1
The subject of data set [12] is Brain. Briefly: Drug uptake in Kunming mouse brain […] iv ibuprofen administered as single dose by HPLC analysis relative to ibuprofen. Format: ADME, organism-based. The conditions noted are these: in vivo.
The nature of data set [13]: Chemical stability of compound in phosphate buffer assessed as first order rate constant of disappearance of drug at pH 2.21 by HPLC analysis. Type of data set: physicochemical. The essentials: as §1
Data set [14] can be described thus: Chemical stability of compound in phosphate buffer assessed as first order rate constant of disappearance of drug at pH 7.88 by HPLC analysis. Format: physicochemical. The essentials: as §1
Data set [15] can be described thus: Metabolic stability in mouse plasma assessed as compound half life by HPLC analysis. Type of data set: ADME, cell-free. In outline:
as §2

A short description of data set [16]: Mean residence time in Kunming mouse blood at 48 mmol/g, iv administered as single dose by HPLC analysis. Format: ADME, organism-based.
The subject of data set [17] is Brain. Briefly: AUC (0 to t) in Kunming mouse brain at 48 mmol/g, iv administered as single dose by HPLC analysis. Type of data set: ADME, organism-based. The note with it: in vivo.
A short description of data set [18]: Tmax in Kunming mouse blood at 48 mmol/g, iv administered as single dose by HPLC analysis. Type of data set: ADME, organism-based.
Data set [19] in a line: Cmax in Kunming mouse brain at 48 mmol/g, iv administered as single dose by HPLC analysis. Format: ADME, organism-based. The arrangement: dose 48 mmol/g, route intravenous.
Data set [20] is described as follows: Tmax in Kunming mouse brain at 48 mmol/g, iv administered as single dose by HPLC analysis. Format: ADME, organism-based.
Data set [21] can be described thus: AUC (0 to t) in Kunming mouse blood at 48 mmol/g, iv administered as single dose by HPLC analysis. Format: ADME, organism-based.
The nature of data set [22]: Cmax in Kunming mouse blood at 48 mmol/g, iv administered as single dose by HPLC analysis. Type of data set: ADME, organism-based. The arrangement: dose 48 mmol/g, route intravenous.

Structures are written as SMILES.

For orientation: half-life means the time in which the quantity being followed falls by half. The term MRT denotes a mean duration of stay, worked out from the concentration-time curve. The Tmax is the time at which the peak concentration occurs. The Cmax is the highest concentration seen after dosing. By AUC(0-t) is commonly meant exposure summed from dosing to a finite time, without extrapolation to infinity.

Turning to `CC(C)Cc1ccc(C(C)C(=O)OCC(O)C2OC(=O)C(O)=C2O)cc1` (configuration not stated), the half-life in data set [1] was 18.4 h; in [6], 0.335 h; in data set [7], 14.8 h; in data set [10], 40.1 h; in data set [11], 8.2 h; in [15], 0.777 h. The K in the data set on Brain [2] is recorded as 3.46 ×10⁻² /min; in data set [4], 4.67 ×10⁻² /hr; in [9], 3.76 ×10⁻² /hr; in data set [13] it was 1.73 ×10⁻² /hr; in data set [14] it was 8.42 ×10⁻² /hr. Moreover, the values for the Ratio with Brain [3] and with Brain [12] were 2.619 and 2.03, respectively. Also, in [5], the k el was 0.000248 s⁻¹. Further, the AUCt in the data set on Brain [8] is 3767.9842 µg·min/g.

For the compound `C/C(=C(\CCOC(=O)C(C)c1ccc(CC(C)C)cc1)SSCc1ccccc1)N(C=O)CC(=O)OCC(OC(=O)C(C)c1ccc(CC(C)C)cc1)C1OC(=O)C(O)=C1O` (configuration not stated), the half-life was 23.9 h in data set [1]; 0.212 h in data set [6]; 16.2 h in data set [7]; 53.9 h in [10]; 10.1 h in data set [11]; 0.463 h in [15]. Moreover, the K with Brain [2] is reported as 5.46 ×10⁻² /min; in data set [4], 4.27 ×10⁻² /hr; in data set [9], 2.89 ×10⁻² /hr; in [13], 1.29 ×10⁻² /hr; in data set [14], 6.87 ×10⁻² /hr. For the same compound, the Ratio amounted to 7.461 with Brain [3] and 4.072 with Brain [12]. In addition, in data set [5], the k el is 0.000307 s⁻¹. Moreover, the AUCt in the data set on Brain [8] came to 7557.692 µg·min/g.

As to `CC(C)Cc1ccc(C(C)C(=O)OCC(OC(=O)C(C)c2ccc(CC(C)C)cc2)C2OC(=O)C(O)=C2O)cc1` (configuration not stated), the half-life in data set [1] is 18.9 h; in data set [6] it was 0.465 h; in [7] it was 12.4 h; in data set [10], 39.5 h; in [11] it was 8.1 h; in [15], 0.737 h. The K in the data set on Brain [2] is on record as 2.48 ×10⁻² /min; in data set [4], 5.58 ×10⁻² /hr; in data set [9], 3.66 ×10⁻² /hr; in data set [13], 1.76 ×10⁻² /hr; in [14] it was 8.65 ×10⁻² /hr. Further, the results for the Ratio in the data set with Brain [3] and with Brain [12] were 4.965 and 3.516, respectively. Also, the k el in data set [5] is 0.000262 s⁻¹. The AUCt in the data set with Brain [8] came out at 6526.7422 µg·min/g.

For the compound `CC(C)Cc1ccc(C(C)C(=O)OC(CO)C2OC(=O)C(O)=C2O)cc1` (configuration not stated), the half-life in [1] is 20.6 h; in data set [6] it was 0.278 h; in data set [7], 16.1 h; in data set [10] it was 43 h; in data set [11], 9.7 h; in data set [15] it was 0.857 h. In addition, the K in the data set on Brain [2] was determined as 4.16 ×10⁻² /min; in [4] it was 4.3 ×10⁻² /hr; in [9], 3.36 ×10⁻² /hr; in [13] it was 1.61 ×10⁻² /hr; in data set [14], 7.15 ×10⁻² /hr. Also, the figures for the Ratio with Brain [3] and in the data set on Brain [12] were 4.194 and 2.254, respectively. Also, the k el in data set [5] was 0.000225 s⁻¹. Also, the AUCt in the data set with Brain [8] worked out at 4183.3895 µg·min/g.

Take `CC(C)Cc1ccc(C(C)C(=O)O)cc1` (configuration not stated) [IBUPROFEN]: in data set [16], the MRT came to 78.9 h. The compound further gave an AUCt with Brain [17] of 1856.215 µg·min/g. Besides, the values for the Tmax in data set [18] and in data set [20] were 6.67 min and 0.417 h, respectively. Besides, the Cmax in data set [19] worked out at 10700 ng/g; in data set [22], 28400 ng/mL. The AUC(0-t) in data set [21] is 56800 ng·h/mL.
